Bioassay records from PubChem BioAssay.
CSN inh = inhibitors of human CSN-mediated cullin deneddylation | Q92905 | Purified CSN, SCF-Nedd8-OG deneddylation, fluorescence polarization | inhibition, % at 12.5 µM | 360,000 compounds, 0.38% hits | AID 651999;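 active = pattern-corrected inhibition above about 35%, with an unprinted fluorescence ratio check between 0.5 and 1.5, limit read from the data, passing the limit was not always enough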;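 also: 0% = enzyme with substrate and 100% = substrate without enzyme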
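Material: human Csn5 produced in HEK293T cells; Input: enzyme 0.24 nM; Reagent: SCFSkp2-Nedd8OG substrate at 10 nM final; Dosing: 12.5 µM compound; Incubation: 90 min reaction at room temperature; Detection: fluorescence polarization of the substrate; Evaluation: % inhibition of substrate cleavage by Csn5; Control set: substrate-only high control, full reaction low control.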
DNMT1 block = blocks human DNA methyltransferase DNMT1; AID 588458; DNMT1 molecular beacon, Hinp1I cleavage, fluorescence; 360,000 compounds, 0.83% hits; inhibition (reported as % activation of signal), % at 10 µM; in the data active = inhibition above about 50%
Target sequence (P26358 504-1616 limits assumed): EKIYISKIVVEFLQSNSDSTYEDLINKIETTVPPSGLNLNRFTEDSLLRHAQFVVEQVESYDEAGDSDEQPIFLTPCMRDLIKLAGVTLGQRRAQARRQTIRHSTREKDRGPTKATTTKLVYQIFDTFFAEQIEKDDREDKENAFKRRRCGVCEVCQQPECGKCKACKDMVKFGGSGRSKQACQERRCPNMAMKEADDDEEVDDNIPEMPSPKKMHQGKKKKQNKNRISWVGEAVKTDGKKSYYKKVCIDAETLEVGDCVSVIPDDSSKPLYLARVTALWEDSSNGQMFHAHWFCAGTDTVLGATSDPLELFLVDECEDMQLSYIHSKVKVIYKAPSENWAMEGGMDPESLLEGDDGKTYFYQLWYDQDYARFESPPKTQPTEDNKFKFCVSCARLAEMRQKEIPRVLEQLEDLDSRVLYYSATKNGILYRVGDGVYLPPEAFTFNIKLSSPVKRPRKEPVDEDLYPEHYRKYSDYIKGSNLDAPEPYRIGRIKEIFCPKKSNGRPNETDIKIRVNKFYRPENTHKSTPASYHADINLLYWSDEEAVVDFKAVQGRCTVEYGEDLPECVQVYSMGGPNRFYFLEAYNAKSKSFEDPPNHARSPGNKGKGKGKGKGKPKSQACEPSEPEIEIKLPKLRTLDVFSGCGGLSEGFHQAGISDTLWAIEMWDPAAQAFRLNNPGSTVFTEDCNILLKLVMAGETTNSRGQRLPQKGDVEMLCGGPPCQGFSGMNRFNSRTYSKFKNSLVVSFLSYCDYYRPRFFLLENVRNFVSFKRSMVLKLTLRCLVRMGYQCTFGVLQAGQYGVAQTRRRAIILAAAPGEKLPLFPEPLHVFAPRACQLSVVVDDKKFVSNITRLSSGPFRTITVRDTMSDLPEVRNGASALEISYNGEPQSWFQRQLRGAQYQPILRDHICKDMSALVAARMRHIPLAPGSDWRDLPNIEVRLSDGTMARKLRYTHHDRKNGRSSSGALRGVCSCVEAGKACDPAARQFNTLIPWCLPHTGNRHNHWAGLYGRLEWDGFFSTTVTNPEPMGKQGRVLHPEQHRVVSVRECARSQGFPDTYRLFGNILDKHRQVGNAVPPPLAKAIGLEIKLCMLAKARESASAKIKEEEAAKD
SUMO1 PPI mod = modulators of human SUMO1-mediated protein-protein interactions; P63165; SUMO1 binding to a labelled peptide, TR-FRET, 1 h; inhibition, % at 20 µM; 360,000 compounds, 0.33% hits; AID 602429; in the data active = inhibition above about 37%
STEP block = inhibitors of human striatal-enriched phosphatase STEP | P54829 | recombinant STEP, OMFP fluorogenic substrate, fluorescence | inhibition, % at 20 µM | 360,000 compounds, 0.25% hits | AID 588621;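 active = inhibition at 20 µM, scaled per plate between control wells, above about 37%, limit read from the data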;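 also: 0% = DMSO with enzyme and substrate and 100% = substrate only without enzyme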
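System: STEP phosphatase, cell-free reaction; Buffer or medium: Bis-Tris pH 6.0 buffer with DTT, detergent; Incubation: 20 min at room temperature, dark; Measured by: fluorescence, 480/540 nm.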
LMPTP inh = LMPTP (human) inhibition | P24666 | recombinant LMPTP-A, OMFP fluorogenic substrate, fluorescence intensity | 360,000 compounds, 0.22% hits | inhibition, % at 20 µM;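 active = compounds that cut the enzyme signal by at least half of the control window in the single-dose screen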;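 also: plate controls were DMSO wells with enzyme plus substrate for no effect and substrate without enzyme for full effect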
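test system = LMPTP-A | amount = 0.625 nM LMPTP-A final | reagent = fluorogenic phosphatase substrate OMFP at 400 µM final | incubation = 50 min at room temperature | benchmarks = no-enzyme low control, uninhibited high control | medium = Bis-Tris pH 6.0, DTT, detergent | signal = fluorescence intensity of OMFP turnover product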
Scp-1 inhibitor = inhibitors of human Scp-1 phosphatase. Q9GZU7. Recombinant Scp1, phosphopeptide, malachite green phosphate absorbance. inhibition, % at 20 µM. 340,000 compounds, 0.88% hits;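 active = inhibition above about 50% at 20 µM, limit read from the data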;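 also: plate controls were DMSO wells with enzyme for no effect and wells lacking enzyme for full effect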
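Material: truncated SCP-1 phosphatase (76-261aa) / Buffer or medium: 50 mM Tris acetate pH 5.5, 0.005% Tween-20, 10 mM MgCl2 / Compound dosing: one concentration, 20 µM, with 1.0% DMSO / Incubation: 45 min room-temperature reaction, 5 min colour, 30 min stabiliser / Detection: colorimetric free-phosphate detection, absorbance 630 nm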
Scp-1 conf = Scp-1 (human) inhibition, single-dose confirmed; shares compounds with Scp-1 inhibitor; recombinant SCP-1 catalytic domain, phosphate release, malachite green absorbance; inhibition, % at 20 µM; 2,500 compounds, 61% hits; AID 540281;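 also: plate controls were DMSO with enzyme for no effect and buffer wells lacking enzyme for full effect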
Scp-1 MG ctr = counter-screen for Scp-1 inhibitors: colorimetric interference | shares compounds with Scp-1 inhibitor | Colorimetric interference counterscreen, malachite green absorbance 630 nm | apparent inhibition (interference), % at 20 µM | 2,500 tested, under 10 active;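 also: compounds added after enzyme reaction finished so only phosphate colour detection is probed; plate controls were DMSO wells with completed Scp-1 reaction for no effect and substrate wells lacking enzyme for full effect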
Scp1 DSF = Scp-1 (human) binding by thermal shift. 1,500 compounds, 25% hits. shares compounds with Scp-1 inhibitor. Recombinant SCP1, Sypro Orange thermal shift Tm. thermal shift relative to vanadate control, % at 40 µM;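 active = substances whose mean melting-temperature shift, as a percentage of the reference inhibitor's shift, reaches about 5.3%, limit read from the data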;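 also: 0% = Tm of DMSO wells and 100% = Tm with sodium orthovanadate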
* marks the source's active call; other numbers are inactive results; · = not tested or not shown. Shown are actives, neighbours in structure and some others; about 1.9% of the full set was active somewhere.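 The calls were made as follows, unless noted: active = inhibition of at least 30% at 20 µM; inactive = the rest.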

SMILES | CSN inh | DNMT1 block | SUMO1 PPI mod | STEP block | LMPTP inh | Scp-1 inhibitor | Scp-1 conf | Scp-1 MG ctr | others
O=[N+]([O-])c1ccc2cc[nH]c2c1 | 9 | 34 | 1 | 2 | 6 | 61* | 25 | -4
O=C(O)CCN=CC1=C(O)CC(c2ccccc2)CC1=O (stereo not drawn) | 3 | -1 | 1 | 0 | -2 | 14 | · | ·
COc1ccc(C(=O)N2CCN(C)C(C)C2)cc1OC1CCN(C(C)=O)CC1 (stereo not drawn) | -2 | 0 | 3 | 0 | -1 | -2 | · | ·
O=C(Nc1ccc(O)c(-c2nc3ccccc3s2)c1)c1cc(=O)c2ccccc2o1 | 3 | 31 | 6 | 38 | 52* | 80* | 68* | -14 | Scp1 DSF=2
O=C(NNC1OC(CO)C(O)C(O)C1O)c1cccc(Br)c1 (stereo not drawn) | -5 | 6 | 1 | -3 | -1 | -19 | 10 | 1
O=C(N/N=C/c1cccnc1)c1cccc(S(=O)(=O)Nc2cccc(Cl)c2)c1 | 0 | 4 | 3 | 5 | 0 | -1 | · | ·
COc1ccc(OC)c(NC(=O)CSc2ncnc3sc(C)cc23)c1 | 30 | 24 | 27 | 3 | 17 | 80* | 64* | -12 | Scp1 DSF=12*
Cc1cccc(C)c1NC(=O)C1CCCN1S(=O)(=O)c1ccc2c(c1)n(C)c(=O)c(=O)n2C (stereo not drawn) | 1 | 1 | -2 | 1 | -3 | -4 | -14 | -18
CCOC(=O)c1c(-c2ccco2)csc1NC(=O)COC(=O)c1cnccn1 | 29 | 13 | 10 | 2 | 4 | 60* | 29 | -24
Nc1cc(S(=O)(=O)N2CCOCC2)ccc1Oc1cccc(Br)c1 | 0 | 6 | 3 | -3 | -1 | 19 | · | ·
Cc1ccc(Oc2ccc(S(=O)(=O)N3CCOCC3)cc2C(N)=O)cc1C | 8 | -1 | -1 | -1 | -1 | -5 | · | ·
COc1cc(Br)cc2cc(C(=O)N3CCN(C(=O)c4ccco4)CC3)c(=O)oc12 | 12 | 11 | -3 | 3 | 8 | 56* | -7 | -13
C[N+]1(CC2COC3(CCCCC3)O2)CCCC1 (stereo not drawn) | -4 | -1 | -2 | -3 | -2 | 61* | 0 | -2
N#Cc1c(NC(=S)NC(=O)c2ccccc2)sc2c1CCC2 | 1 | -12 | 4 | 2 | 28 | -7 | · | ·
COc1ccc(F)cc1S(=O)(=O)NCCCn1ccnc1 | 2 | -2 | 0 | -2 | -4 | -5 | · | ·
COc1ccc(CNC(=O)Cn2cnc3c(=O)n(C)c(=O)n(C)c32)cc1 | -5 | 1 | 2 | 0 | -1 | -6 | -7 | -8
Cc1ccc(CNC(=S)NC2CCCCC2)cc1 | -1 | 2 | -8 | 0 | 0 | 4 | · | ·
Cc1ccc(S(=O)(=O)CCC(=O)OCC(=O)N2CCc3ccccc32)cc1 | 1 | 0 | 6 | -1 | 0 | 60* | -9 | -10
CC(CC(=O)Nc1ccc2c(c1)c(=O)n(C)n2Cc1ccc(Cl)cc1)C(F)(F)F (stereo not drawn) | 1 | -5 | -5 | -2 | 0 | · | · | ·
Cc1oc(S(=O)(=O)N2CCCCC2)cc1NC(=O)Nc1ccc(F)cc1 | -3 | -2 | 6 | 4 | -1 | -11 | · | ·
COc1ccc(S(=O)(=O)CCC(=O)N2CCN(c3ccc([N+](=O)[O-])cc3)CC2)cc1 | 3 | 1 | -28 | -1 | -1 | -6 | · | ·
CN(C(=O)COC(=O)c1cnc(Cl)c(Cl)c1)C1CCCCC1 | -1 | 1 | -2 | 0 | -1 | -5 | · | ·
O=C(N/N=C/c1cc([N+](=O)[O-])ccc1O)c1ccc2c(c1)OCCO2 | -4 | -3 | -12 | 6 | 4 | 64* | 48* | -6 | Scp1 DSF=-3
O=C(COC(=O)c1cc(=O)[nH]c2ccccc12)NC(=O)NC1CCCCC1 | -3 | 1 | -6 | -2 | 1 | -6 | -19 | -16
CC(C)NC(=O)c1cc2c(=O)n3ccccc3nc2s1 | -3 | -3 | 5 | -4 | 0 | 64* | -19 | -19
SMILES | CSN inh | DNMT1 block | SUMO1 PPI mod | STEP block | LMPTP inh | Scp-1 inhibitor | Scp-1 conf | Scp-1 MG ctr | others
COc1ccc(/C=C(\C#N)C(=O)Nc2ccc3[nH]c(=O)[nH]c3c2)cc1 | 3 | 24 | -2 | 4 | 32 | 111* | 66* | -14 | Scp1 DSF=-5
C[C@H](CO)N1C[C@H](C)[C@@H](CN(C)C(=O)NC2CCCCC2)Oc2ccc(NS(=O)(=O)c3ccccc3)cc2C1=O | -1 | -3 | 1 | 0 | -2 | -3 | · | ·
CO/N=C(\C(=O)N[C@@H]1C(=O)N2C(C(=O)O)=C(COC(N)=O)CS[C@H]12)c1ccco1 | 11 | 35 | 21 | 7 | -1 | 70* | 67* | -10 | Scp1 DSF=8.0*
O=C(COC(=O)C1CCC(=O)N1)Nc1ccc(Cl)cc1Cl (stereo not drawn) | -4 | 0 | -2 | -2 | -1 | -7 | · | ·
CCn1cc(C(=O)NCc2ccco2)c(=O)c2cc(F)c(N3CCN(C(=O)c4ccco4)CC3)cc21 | 0 | 6 | 16 | 3 | 6 | 58* | 37* | -11 | Scp1 DSF=-10
Cc1noc(C)c1NC(=O)N(C)C[C@H]1Oc2ccc(NS(=O)(=O)c3cn(C)cn3)cc2C(=O)N([C@H](C)CO)C[C@@H]1C | 2 | 6 | 2 | 0 | -1 | 64* | 3 | -9
Cc1ccc(NC(=O)COC(=O)C2CCC(=O)N2)c(S(=O)(=O)N2CCOCC2)c1 (stereo not drawn) | -3 | 9 | -1 | -1 | -1 | 3 | -1 | -5
CN(CC(=O)Nc1ccccc1C(F)(F)F)C(=O)c1cc(-c2cccs2)nn1-c1ccccc1 | -6 | -1 | 0 | 0 | 1 | -10 | · | ·
Nc1nc(=O)n(C2CCC(CO)O2)cc1F (stereo not drawn) | 6 | · | 1 | · | -1 | · | · | ·
Cc1cccc[n+]1CC(=O)/C=C1\N(C)c2ccccc2C1(C)C | 4 | 5 | -3 | 0 | 0 | -5 | · | ·
COC(=O)c1ccc(NC(=S)N2CCC(C(N)=O)CC2)cc1 | -11 | 0 | 3 | 10 | 1 | 68* | -6 | -7
O=C(CC1Oc2ccccc2NC1=O)NCCCN1CCCC1=O (stereo not drawn) | -5 | 1 | 4 | -2 | 3 | -12 | -13 | -14
Cc1ccc(CNC(=O)Cc2ccc(-n3cccc3)cc2)cc1 | -1 | 18 | -3 | -1 | 0 | -2 | · | ·
